Test results: PubChem BioAssay AID588791 (Southern Research Specialized Biocontainment Screening …, 2011)
Calls of active or inactive are those of the source.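 Rule for the calls: active = virus titer falling by more than one log, over tenfold fewer virus than untreated infected wells; inactive = the rest.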

Tested on: HEp-2 cells, RSV plaque reduction, virus titer
Assay: inhibitors of RSV replication, plaque titer, late-stage follow-up, orthogonal assay for RSV inhibitor project, cell-based, set 5 (AID 588791)
Details: stronger effect = lower value
In short: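 Material: RSV Long-infected HEp-2 cells; Timing: 48 h compound treatment, 37 °C; Detection: plaque assay on HEp-2, neutral red staining.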

SMILES | log virus titer change (at 10 µM) | log virus titer change (titer change, at 2.5 µM) | log virus titer change (titer change, at 5 µM)
CC(C)c1ccc(Cn2c(=O)n(Cc3ccc(C(=O)NCC4COC4)cc3)c(=O)c3cccnc32)cc1 | -2.72 | 0.155 | -0.572
CC(C)c1ccc(Cn2c(=O)n(Cc3ccc(C(=O)NCC4COC4)cc3)c(=O)c3ncccc32)cc1 | 0.144 (inactive) | 0.21 | 0.267
CC(C)c1ccc(Cn2c(=O)n(Cc3ccc(C(=O)NCC4COC4)cc3)c(=O)c3ccccc32)cc1 | -5.75 | -3.06 | -5.75
CC(C)(C)c1ccc(Cn2c(=O)n(Cc3ccc(C(=O)NCC4COC4)cc3)c(=O)c3ccccc32)cc1 | -3.4 | 0.138 | -1.13
